Data taken from ChEMBL document CHEMBL4371031, “In Vitro Antiviral Activity of New Oxazoline Derivatives as Potent Poliovirus Inhibitors” (J Med Chem, 2019).

Columns and labels:
[1] = test system: Poliovirus 1; assay: Antiviral activity against Human poliovirus 1 10240 infected in human HeLa cells assessed as reduction in virus-induced cytopathic effect after 72 hrs by crystal violet staining-based assay; type: functional, organism-based; conditions: Enterovirus C, 10240, HeLa
In short: (§1)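 HeLa cells grown in MEM-10% FBS, seeded at 2x10^5 cells/mL in MEM-2% FBS and preincubated 24 h at 37°C, 5% CO2. Compound and virus were cross-titrated […] compound in 0.5 log10 steps (7-point curves), with duplicate wells and three replicate tests per virus. After 72 h at 37°C, cells were crystal violet stained and read at 590 nm. EC50 came from a four-parameter fit; if all virus dilutions gave >80% monolayer destruction, the value was […].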

[2] = test system: Poliovirus 2; assay: Antiviral activity against Human poliovirus 2 Sabin 2 infected in human HeLa cells assessed as reduction in virus-induced cytopathic effect after 72 hrs by crystal violet staining-based assay; type: functional, organism-based; conditions: Enterovirus C, Sabin 2, HeLa; in short: as §1
[3] = test system: Poliovirus 3; assay: Antiviral activity against Human poliovirus 3 10804 infected in human HeLa cells assessed as reduction in virus-induced cytopathic effect after 72 hrs by crystal violet staining-based assay; type: functional, organism-based; conditions: Enterovirus C, 10804, HeLa; in short: as §1
[4] = test system: Poliovirus 1; assay: Antiviral activity against Human poliovirus 1 10695 infected in human HeLa cells assessed as reduction in virus-induced cytopathic effect after 72 hrs by crystal violet staining-based assay; type: functional, organism-based; conditions: Enterovirus C, 10695, HeLa; in short: as §1
[5] = test system: Poliovirus 2; assay: Antiviral activity against Human poliovirus 2 MEF-1 infected in human HeLa cells assessed as reduction in virus-induced cytopathic effect after 72 hrs by crystal violet staining-based assay; type: functional, organism-based; conditions: Enterovirus C, MEF-1, HeLa; in short: as §1
[6] = test system: Poliovirus 2; assay: Antiviral activity against Human poliovirus 2 10220 infected in human HeLa cells assessed as reduction in virus-induced cytopathic effect after 72 hrs by crystal violet staining-based assay; type: functional, organism-based; conditions: Enterovirus C, 10220, HeLa; in short: as §1
[7] = Therapeutic ratio of CC50 for human HeLa cells to EC50 for Poliovirus Sabin 2 infected in human HeLa cells; type: toxicity, cell-based; conditions: read-out: Ratio CC50/EC50
[8] = test system: Poliovirus 2; assay: Antiviral activity against Human poliovirus 2 10234 infected in human HeLa cells assessed as reduction in virus-induced cytopathic effect after 72 hrs by crystal violet staining-based assay; type: functional, organism-based; conditions: Enterovirus C, 10234, HeLa; in short: as §1
[9] = test system: Poliovirus 2; assay: Antiviral activity against Human poliovirus 2 10226 infected in human HeLa cells assessed as reduction in virus-induced cytopathic effect after 72 hrs by crystal violet staining-based assay; type: functional, organism-based; conditions: Enterovirus C, 10226, HeLa; in short: as §1
[10] = test system: Poliovirus 1; assay: Antiviral activity against Human poliovirus 1 10689 infected in human HeLa cells assessed as reduction in virus-induced cytopathic effect after 72 hrs by crystal violet staining-based assay; type: functional, organism-based; conditions: Enterovirus C, 10689, HeLa; in short: as §1
[11] = test system: Poliovirus 2; assay: Antiviral activity against Poliovirus Sabin 2 infected in human HeLa cells assessed as reduction in virus-induced cytopathic effect after 72 hrs by crystal violet staining-based assay; type: functional, organism-based; conditions: Enterovirus C; in short: as §1
[12] = test system: Poliovirus 2; assay: Antiviral activity against Human poliovirus 2 10243 infected in human HeLa cells assessed as reduction in virus-induced cytopathic effect after 72 hrs by crystal violet staining-based assay; type: functional, organism-based; conditions: Enterovirus C, 10243, HeLa; in short: as §1
[13] = test system: Poliovirus 1; assay: Antiviral activity against Human poliovirus 1 Sabin 1 infected in human HeLa cells assessed as reduction in virus-induced cytopathic effect after 72 hrs by crystal violet staining-based assay; type: functional, organism-based; conditions: Enterovirus C, Sabin 1, HeLa; in short: as §1
[14] = test system: Poliovirus 1; assay: Antiviral activity against Human poliovirus 1 10237 infected in human HeLa cells assessed as reduction in virus-induced cytopathic effect after 72 hrs by crystal violet staining-based assay; type: functional, organism-based; conditions: Enterovirus C, 10237, HeLa; in short: as §1
[15] = test system: Poliovirus 1; assay: Antiviral activity against Human poliovirus 1 10235 infected in human HeLa cells assessed as reduction in virus-induced cytopathic effect after 72 hrs by crystal violet staining-based assay; type: functional, organism-based; conditions: Enterovirus C, 10235, HeLa; in short: as §1
[16] = Cytotoxicity against human HeLa cells after 72 hrs by ATP-bioluminescence cell viability assay; type: cell-based
In short: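 Luminescent ATP cell-viability read-out on HeLa cells with compound only, run under conditions similar to the cytopathic-effect assay (72 h, 37°C). Signal was compared with cell-only wells. CC50 was derived from the titration curves.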

[17] = test system: Poliovirus 3; assay: Antiviral activity against Poliovirus Sabin 3 infected in human HeLa cells assessed as reduction in virus-induced cytopathic effect after 72 hrs by crystal violet staining-based assay; type: functional, organism-based; conditions: Enterovirus C
In short: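 HeLa cells grown in MEM-10% FBS, seeded at 2x10^5 cells/mL in MEM-2% FBS and held 24 h at 37°C, 5% CO2. Compound and virus were cross-titrated together on the cells starting at 10 µM compound, in 0.5 log10 steps, duplicate wells, three replicate tests per virus. Incubated 72 h at 37°C, stained with crystal violet, A590 read. EC50 from four-parameter fit.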

[18] = test system: Poliovirus 1; assay: Antiviral activity against Poliovirus Sabin 1 infected in human HeLa cells assessed as reduction in virus-induced cytopathic effect after 72 hrs by crystal violet staining-based assay; type: functional, organism-based; conditions: Enterovirus C; in short: as §1
[19] = test system: Poliovirus 1; assay: Antiviral activity against Human poliovirus 1 10688 infected in human HeLa cells assessed as reduction in virus-induced cytopathic effect after 72 hrs by crystal violet staining-based assay; type: functional, organism-based; conditions: Enterovirus C, 10688, HeLa; in short: as §1
[20] = test system: Poliovirus 1; assay: Antiviral activity against Human poliovirus 1 10241 infected in human HeLa cells assessed as reduction in virus-induced cytopathic effect after 72 hrs by crystal violet staining-based assay; type: functional, organism-based; conditions: Enterovirus C, 10241, HeLa; in short: as §1
[21] = test system: Poliovirus 1; assay: Antiviral activity against Human poliovirus 1 10239 infected in human HeLa cells assessed as reduction in virus-induced cytopathic effect after 72 hrs by crystal violet staining-based assay; type: functional, organism-based; conditions: Enterovirus C, 10239, HeLa; in short: as §1
[22] = test system: Poliovirus 1; assay: Antiviral activity against Human poliovirus 1 10225 infected in human HeLa cells assessed as reduction in virus-induced cytopathic effect after 72 hrs by crystal violet staining-based assay; type: functional, organism-based; conditions: Enterovirus C, 10225, HeLa; in short: as §1
[23] = test system: Poliovirus 1; assay: Antiviral activity against Human poliovirus 1 Brunhilde infected in human HeLa cells assessed as reduction in virus-induced cytopathic effect after 72 hrs by crystal violet staining-based assay; type: functional, organism-based; conditions: Enterovirus C; in short: as §1
[24] = test system: Poliovirus 1; assay: Antiviral activity against Human poliovirus 1 10694 infected in human HeLa cells assessed as reduction in virus-induced cytopathic effect after 72 hrs by crystal violet staining-based assay; type: functional, organism-based; conditions: Enterovirus C, 10694, HeLa; in short: as §1
[25] = test system: Poliovirus 3; assay: Antiviral activity against Human poliovirus 3 10805 infected in human HeLa cells assessed as reduction in virus-induced cytopathic effect after 72 hrs by crystal violet staining-based assay; type: functional, organism-based; conditions: Enterovirus C, 10805, HeLa; in short: as §1
[26] = test system: Poliovirus 2; assay: Antiviral activity against Human poliovirus 2 10219 infected in human HeLa cells assessed as reduction in virus-induced cytopathic effect after 72 hrs by crystal violet staining-based assay; type: functional, organism-based; conditions: Enterovirus C, 10219, HeLa; in short: as §1
[27] = test system: Poliovirus 1; assay: Antiviral activity against Human poliovirus 1 10222 infected in human HeLa cells assessed as reduction in virus-induced cytopathic effect after 72 hrs by crystal violet staining-based assay; type: functional, organism-based; conditions: Enterovirus C, 10222, HeLa; in short: as §1
[28] = test system: Poliovirus 2; assay: Antiviral activity against Human poliovirus 2 10233 infected in human HeLa cells assessed as reduction in virus-induced cytopathic effect after 72 hrs by crystal violet staining-based assay; type: functional, organism-based; conditions: Enterovirus C, 10233, HeLa; in short: as §1

SMILES	EC50 [1] [nM]	EC50 [2] [nM]	EC50 [3] [nM]	EC50 [4] [nM]	EC50 [5] [nM]	EC50 [6] [nM]	selectivity ratio [7]	EC50 [8] [nM]	EC50 [9] [nM]	EC50 [10] [nM]	EC50 [11] [nM]	EC50 [12] [nM]	EC50 [13] [nM]	EC50 [14] [nM]	EC50 [15] [nM]	CC50 at 72 h [16] [nM]	EC50 [17] [nM]	EC50 [18] [nM]	EC50 [19] [nM]	EC50 [20] [nM]	also measured
Cc1ccc(C(=O)CCCCSc2ccc(C3=NCCO3)cc2)s1	8470	160	440	7430	1260	1000	146	2470	130	2030	137	1770	700	6470	8470	20000	330	118	2800	8070	EC50 [21]: 5630 nM; EC50 [22]: > 10000 nM; EC50 [23]: 470 nM; EC50 [24]: 6230 nM; EC50 [25]: 1500 nM; EC50 [26]: 1200 nM; EC50 [27]: 4900 nM; EC50 [28]: 8470 nM
Cc1ccc(C(=O)CCCCOc2ccc(C3=NCCO3)cc2)s1	3620	30	> 100000	8410	> 100000	40	> 1670	30	> 100000	60	187	40	12500	5750	4610	> 50000	367	90800	40	3170	EC50 [21]: 940 nM; EC50 [22]: 35700 nM; EC50 [23]: 990 nM; EC50 [24]: 7220 nM; EC50 [25]: 270 nM; EC50 [26]: 30 nM; EC50 [27]: 7890 nM; EC50 [28]: 450 nM
Cc1ccc(C(=O)CCC/C=C/c2ccc(C3=NCCO3)cc2)s1	270	30	20	580	30	20	> 1850	20	20	34	27	30	340	280	400	> 50000	53	338	40	370	EC50 [21]: 220 nM; EC50 [22]: 810 nM; EC50 [23]: 70 nM; EC50 [24]: 2300 nM; EC50 [25]: 30 nM; EC50 [26]: 30 nM; EC50 [27]: 1130 nM; EC50 [28]: 190 nM
